Measured values taken from ChEMBL document CHEMBL1137643, “In vitro and in vivo activities of novel fluoroquinolones alone and in combination with clarithromycin against clinically isolated Mycobacterium avium complex strains in Japan” (2007).
Converted amounts (≈) assume the structure as drawn.

Tests used:
Type in all cases: functional
[1] = system: Mycobacterium intracellulare; assay: Antimycobacterial activity against Mycobacterium intracellular JATA52-01 infected C57BL/6J mouse assessed as lung bacterial count at 200 mg/kg/day dosed through gavage route administered for 28 days post bacterial challenge measured 2 days after last dose
Procedure, shortened: (§1)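 Mice given 1.0 × 10^7 to 3.0 × 10^7 CFU in 100 μl via tail vein; daily gavage dosing began day 21 for 28 days; distilled-water controls. Sacrifice 48 h after last dose. Organ portions homogenized in 1 ml saline, diluted in 7H9, plated on 7H10; log10 CFU/organ, mean ± SEM, 5 mice/group. Experiment run twice; ANOVA with Fisher's PLSD.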

[2] = system: Mycobacterium intracellulare; assay: Antimycobacterial activity against Mycobacterium intracellular JATA52-01 infected C57BL/6J mouse assessed as liver bacterial count at 200 mg/kg/day dosed through gavage route administered for 28 days post bacterial challenge measured 2 days after last dose; procedure, shortened: as §1
[3] = system: Mycobacterium avium; assay: Antimycobacterial activity against Mycobacterium avium JATA51-01 infected C57BL/6J mouse assessed as liver bacterial count at 200 mg/kg/day dosed through gavage route administered for 28 days post bacterial challenge measured 2 days after last dose
Procedure, shortened: (§2)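 Mice infected via tail vein with 1.0 × 10^7 to 3.0 × 10^7 CFU in 100 μl saline; daily oral gavage started day 21, for 28 days; distilled-water controls; sacrificed 48 h after last dose; lungs, liver, spleen homogenized in saline, serially diluted in 7H9, plated on 7H10 agar; log10 CFU/organ, mean ± SEM, 5 mice/group; ANOVA with Fisher's PLSD; experiment done twice.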

[4] = system: Mycobacterium avium complex sp.; assay: Antimycobacterial activity against Mycobacterium avium complex N084 infected C57BL/6J mouse assessed as lung bacterial count at 200 mg/kg/day dosed through gavage route administered for 28 days post bacterial challenge measured 2 days after last dose; procedure, shortened: as §1
[5] = system: Mycobacterium avium complex sp.; assay: Antimycobacterial activity against Mycobacterium avium complex N084 after 14 days by broth microdilution method; conditions: N084, 336 h
Procedure, shortened: (§3)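 Broth microdilution in Middlebrook 7H9 (OADC, Tween 80, glycerol); twofold dilutions giving final 0.125–128 μg/ml; inoculum 1.0 × 10^5 CFU/well; 14 days at 37°C. MIC = lowest concentration completely inhibiting growth. Triplicate tests. Inocula from 7H10 agar colonies (21 days) subcultured in 7H9 for 7 days at 37°C, stored at −80°C.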

[6] = system: Mycobacterium avium; assay: Antimycobacterial activity against Mycobacterium avium JATA51-01 infected C57BL/6J mouse assessed as lung bacterial count at 200 mg/kg/day dosed through gavage route administered for 28 days post bacterial challenge measured 2 days after last dose; procedure, shortened: as §2
[7] = system: Mycobacterium avium complex sp.; assay: Antimycobacterial activity against Mycobacterium avium complex N018 infected C57BL/6J mouse assessed as spleen bacterial count at 200 mg/kg/day dosed through gavage route administered for 28 days post bacterial challenge measured 2 days after last dose; procedure, shortened: as §1
[8] = system: Mycobacterium avium complex sp.; assay: Antimycobacterial activity against Mycobacterium avium complex N018 infected C57BL/6J mouse assessed as lung bacterial count at 200 mg/kg/day dosed through gavage route administered for 28 days post bacterial challenge measured 2 days after last dose; procedure, shortened: as §1
[9] = system: Mycobacterium avium complex sp.; assay: Antimycobacterial activity against Mycobacterium avium complex N016 infected C57BL/6J mouse assessed as spleen bacterial count at 200 mg/kg/day dosed through gavage route administered for 28 days post bacterial challenge measured 2 days after last dose; procedure, shortened: as §1
[10] = system: Mycobacterium avium complex sp.; assay: Antimycobacterial activity against Mycobacterium avium complex N016 after 14 days by broth microdilution method; conditions: N016, 336 h; procedure, shortened: as §3
[11] = system: Mycobacterium intracellulare; assay: Antimycobacterial activity against Mycobacterium intracellular JATA52-01 after 14 days by broth microdilution method; conditions: JATA52-01, 336 h; procedure, shortened: as §3
[12] = system: Mycobacterium avium complex sp.; assay: Antimycobacterial activity against Mycobacterium avium complex N016 infected C57BL/6J mouse assessed as liver bacterial count at 200 mg/kg/day dosed through gavage route administered for 28 days post bacterial challenge measured 2 days after last dose; procedure, shortened: as §1
[13] = system: Mycobacterium avium complex sp.; assay: Antimycobacterial activity against Mycobacterium avium complex after 14 days by broth microdilution method; conditions: 336 h; procedure, shortened: as §3
[14] = system: Mycobacterium avium complex sp.; assay: Antimycobacterial activity against Mycobacterium avium complex N016 infected C57BL/6J mouse assessed as lung bacterial count at 200 mg/kg/day dosed through gavage route administered for 28 days post bacterial challenge measured 2 days after last dose; procedure, shortened: as §1
[15] = system: Mycobacterium avium; assay: Antimycobacterial activity against Mycobacterium avium JATA51-01 after 14 days by broth microdilution method; conditions: JATA51-01, 336 h
Procedure, shortened: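 Broth microdilution in 7H9 (10% OADC, 0.05% Tween 80, 0.2% glycerol); twofold drug dilutions, final 0.125–128 μg/ml; inoculum 1.0 × 10^5 CFU/well from 7-day 37°C subculture of 21-day 7H10 colonies; 14 days at 37°C; MIC = lowest concentration with complete growth inhibition; triplicate.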

[16] = system: Mycobacterium avium complex sp.; assay: Antimycobacterial activity against Mycobacterium avium complex N084 infected C57BL/6J mouse assessed as liver bacterial count at 200 mg/kg/day dosed through gavage route administered for 28 days post bacterial challenge measured 2 days after last dose; procedure, shortened: as §1
[17] = system: Mycobacterium avium; assay: Antimycobacterial activity against Mycobacterium avium JATA51-01 infected C57BL/6J mouse assessed as spleen bacterial count at 200 mg/kg/day dosed through gavage route administered for 28 days post bacterial challenge measured 2 days after last dose; procedure, shortened: as §2
[18] = system: Mycobacterium avium complex sp.; assay: Antimycobacterial activity against Mycobacterium avium complex N018 after 14 days by broth microdilution method; conditions: N018, 336 h; procedure, shortened: as §3
[19] = system: Mycobacterium intracellulare; assay: Antimycobacterial activity against Mycobacterium intracellular JATA52-01 infected C57BL/6J mouse assessed as spleen bacterial count at 200 mg/kg/day dosed through gavage route administered for 28 days post bacterial challenge measured 2 days after last dose; procedure, shortened: as §1
[20] = system: Mycobacterium avium complex sp.; assay: Antimycobacterial activity against Mycobacterium avium complex N018 infected C57BL/6J mouse assessed as liver bacterial count at 200 mg/kg/day dosed through gavage route administered for 28 days post bacterial challenge measured 2 days after last dose; procedure, shortened: as §1
[21] = system: Mycobacterium avium complex sp.; assay: Antimycobacterial activity against Mycobacterium avium complex N084 infected C57BL/6J mouse assessed as spleen bacterial count at 200 mg/kg/day dosed through gavage route administered for 28 days post bacterial challenge measured 2 days after last dose; procedure, shortened: as §1
[22] = system: Mycobacterium intracellulare; assay: Antimycobacterial activity against Mycobacterium intracellular JATA52-01 infected C57BL/6J mouse assessed as spleen bacterial count at 100 mg/kg/day dosed through gavage route administered for 28 days post bacterial challenge measured 2 days after last dose; procedure, shortened: as §1
[23] = system: Mycobacterium avium; assay: Antimycobacterial activity against Mycobacterium avium JATA51-01 infected C57BL/6J mouse assessed as spleen bacterial count at 100 mg/kg/day dosed through gavage route administered for 28 days post bacterial challenge measured 2 days after last dose; procedure, shortened: as §2
[24] = system: Mycobacterium avium complex sp.; assay: Antimycobacterial activity against Mycobacterium avium complex N084 infected C57BL/6J mouse assessed as spleen bacterial count at 100 mg/kg/day dosed through gavage route administered for 28 days post bacterial challenge measured 2 days after last dose; procedure, shortened: as §1
[25] = system: Mycobacterium avium complex sp.; assay: Antimycobacterial activity against Mycobacterium avium complex N018 infected C57BL/6J mouse assessed as lung bacterial count at 100 mg/kg/day dosed through gavage route administered for 28 days post bacterial challenge measured 2 days after last dose; procedure, shortened: as §1
[26] = system: Mycobacterium avium complex sp.; assay: Antimycobacterial activity against Mycobacterium avium complex N084 infected C57BL/6J mouse assessed as liver bacterial count at 100 mg/kg/day dosed through gavage route administered for 28 days post bacterial challenge measured 2 days after last dose; procedure, shortened: as §1
[27] = system: Mycobacterium avium complex sp.; assay: Antimycobacterial activity against Mycobacterium avium complex N018 infected C57BL/6J mouse assessed as liver bacterial count at 100 mg/kg/day dosed through gavage route administered for 28 days post bacterial challenge measured 2 days after last dose; procedure, shortened: as §1
[28] = system: Mycobacterium intracellulare; assay: Antimycobacterial activity against Mycobacterium intracellular JATA52-01 infected C57BL/6J mouse assessed as liver bacterial count at 100 mg/kg/day dosed through gavage route administered for 28 days post bacterial challenge measured 2 days after last dose; procedure, shortened: as §1
[29] = system: Mycobacterium avium; assay: Antimycobacterial activity against Mycobacterium avium JATA51-01 infected C57BL/6J mouse assessed as lung bacterial count at 100 mg/kg/day dosed through gavage route administered for 28 days post bacterial challenge measured 2 days after last dose; procedure, shortened: as §2
[30] = system: Mycobacterium avium complex sp.; assay: Antimycobacterial activity against Mycobacterium avium complex N016 infected C57BL/6J mouse assessed as lung bacterial count at 100 mg/kg/day dosed through gavage route administered for 28 days post bacterial challenge measured 2 days after last dose; procedure, shortened: as §1
[31] = system: Mycobacterium avium complex sp.; assay: Antimycobacterial activity against Mycobacterium avium complex N018 infected C57BL/6J mouse assessed as spleen bacterial count at 100 mg/kg/day dosed through gavage route administered for 28 days post bacterial challenge measured 2 days after last dose; procedure, shortened: as §1
[32] = system: Mycobacterium avium complex sp.; assay: Antimycobacterial activity against Mycobacterium avium complex N016 infected C57BL/6J mouse assessed as spleen bacterial count at 100 mg/kg/day dosed through gavage route administered for 28 days post bacterial challenge measured 2 days after last dose; procedure, shortened: as §1
[33] = system: Mycobacterium avium complex sp.; assay: Antimycobacterial activity against Mycobacterium avium complex N084 infected C57BL/6J mouse assessed as lung bacterial count at 100 mg/kg/day dosed through gavage route administered for 28 days post bacterial challenge measured 2 days after last dose; procedure, shortened: as §1
[34] = system: Mycobacterium avium; assay: Antimycobacterial activity against Mycobacterium avium JATA51-01 infected C57BL/6J mouse assessed as liver bacterial count at 100 mg/kg/day dosed through gavage route administered for 28 days post bacterial challenge measured 2 days after last dose; procedure, shortened: as §2
[35] = system: Mycobacterium avium complex sp.; assay: Antimycobacterial activity against Mycobacterium avium complex N016 infected C57BL/6J mouse assessed as liver bacterial count at 100 mg/kg/day dosed through gavage route administered for 28 days post bacterial challenge measured 2 days after last dose; procedure, shortened: as §1
[36] = system: Mycobacterium intracellulare; assay: Antimycobacterial activity against Mycobacterium intracellular JATA52-01 infected C57BL/6J mouse assessed as lung bacterial count at 100 mg/kg/day dosed through gavage route administered for 28 days post bacterial challenge measured 2 days after last dose; procedure, shortened: as §1

## C[C@H]1COc2c(N3CCN(C)CC3)c(F)cc3c(=O)c(C(=O)O)cn1c23.C[C@H]1COc2c(N3CCN(C)CC3)c(F)cc3c(=O)c(C(=O)O)cn1c23.O [LEVOFLOXACIN]
[1]
  log10cfu: 5.47
[2]
  log10cfu: 5.16
[3]
  log10cfu: 9.92
[4]
  log10cfu: 7.82
[5]
  MIC: 8 µg/mL
[6]
  log10cfu: 9.01
[7]
  log10cfu: 6.82
[8]
  log10cfu: 6.01
[9]
  log10cfu: 6.72
[10]
  MIC: 2 µg/mL
[11]
  MIC: 4 µg/mL
[12]
  log10cfu: 6.52
[13]
  MIC90: 16 µg/mL
[14]
  log10cfu: 5.48
[15]
  MIC: 4 µg/mL
[16]
  log10cfu: 7.77
[17]
  log10cfu: 9.38
[18]
  MIC: 4 µg/mL
[19]
  log10cfu: 4.48
[20]
  log10cfu: 7.4
[21]
  log10cfu: 7.58

## COc1c(N2C[C@@H]3CCCN[C@@H]3C2)c(F)cc2c(=O)c(C(=O)O)cn(C3CC3)c12 [MOXIFLOXACIN]
[22]
  log10cfu: 4.15
[23]
  log10cfu: 9.18
[24]
  log10cfu: 7.39
[25]
  log10cfu: 5.79
[26]
  log10cfu: 7.78
[5]
  MIC: 0.5 µg/mL (≈ 1.25 µM)
[27]
  log10cfu: 7.09
[28]
  log10cfu: 4.76
[29]
  log10cfu: 8.83
[10]
  MIC: 0.5 µg/mL (≈ 1.25 µM)
[30]
  log10cfu: 5.35
[31]
  log10cfu: 6.6
[32]
  log10cfu: 6.6
[11]
  MIC: 0.5 µg/mL (≈ 1.25 µM)
[33]
  log10cfu: 7.9
[13]
  MIC90: 2 µg/mL (≈ 4.98 µM)
[34]
  log10cfu: 9.68
[35]
  log10cfu: 6.53
[36]
  log10cfu: 4.83
[18]
  MIC: 0.5 µg/mL (≈ 1.25 µM)
